Bioassay records deposited in PubChem BioAssay by The Scripps Research Institute Molecular Screening Center.
M4 ag = CHRM4 agonism in calcium assay. CHO-K1 hM4/Gqi5, Fluo-8 calcium fluorescence; vehicle 0%, full acetylcholine response 100%. activation, % at 3 µM. P08173. 360,000 tested, 0.14% active;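 active = activation above the run mean over all test wells plus 3 SD, cut at about 32% in these data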;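 note: peak over basal fluorescence ratio per well then scaled between controls; 0% = DMSO wells and 100% = acetylcholine at EC100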
Target sequence (P08173 whole entry, looked up): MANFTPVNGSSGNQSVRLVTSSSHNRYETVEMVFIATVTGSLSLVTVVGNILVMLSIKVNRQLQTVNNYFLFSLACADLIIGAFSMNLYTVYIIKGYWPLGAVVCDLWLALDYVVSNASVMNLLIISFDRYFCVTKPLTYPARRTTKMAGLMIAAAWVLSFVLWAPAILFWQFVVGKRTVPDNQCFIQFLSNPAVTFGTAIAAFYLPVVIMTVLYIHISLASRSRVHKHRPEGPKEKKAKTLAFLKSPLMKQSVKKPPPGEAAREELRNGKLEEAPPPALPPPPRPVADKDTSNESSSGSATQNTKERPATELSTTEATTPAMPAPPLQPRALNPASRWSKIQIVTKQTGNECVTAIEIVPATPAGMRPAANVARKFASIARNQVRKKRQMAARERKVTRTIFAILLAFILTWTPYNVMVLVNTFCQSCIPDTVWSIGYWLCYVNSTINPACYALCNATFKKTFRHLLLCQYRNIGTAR
CHRM5 antagonist = CHRM5 antagonism in calcium assay; CHO-hM5 cells, Fluo-8 calcium fluorescence, ACh EC80; inhibition, % at 3 µM; 360,000 tested, 0.59% active;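 active = inhibition above a per-plate cutoff, the mean of that plate's test compounds plus 3 SD, cut at about 27% in these data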;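 note: 0% = acetylcholine EC80 with DMSO and 100% = DMSO without agonist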
CHRM4 antagonist = CHRM4 antagonism in calcium assay. 360,000 tested, 0.73% active. P08173. inhibition, % at 3 µM. AID 624125. CHO-hM4 cells, ACh EC80, Fluo-8 calcium fluorescence;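 active = inhibition above its plate's cutoff, the mean inhibition of sample wells plus 3 SD, cut at about 27% in these data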;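 note: 0% = acetylcholine EC80 with DMSO and 100% = DMSO without agonist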
CHRM4 PAM = potentiates acetylcholine response at human M4 receptor | AID 624126 | activation, % at 3 µM | CHO-K1 hM4/Gqi5, Fluo-8 calcium fluorescence, ACh EC20; 0% = ACh EC20, 100% = maximal ACh | 360,000 tested, 0.4% active | P08173;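 active = activation above its plate's cutoff, the mean activation of sample wells plus 3 SD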
M5 PAM = CHRM5 positive allosteric modulation. AID 624038. activation, % at 3 µM. P08912. 360,000 tested, 0.3% active. CHO-K1 hM5, Fluo-8 calcium, ACh EC20 PAM; 0% = ACh EC20, 100% = ACh EC100;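 active = activation above the run cutoff, the mean activation of all test compounds plus 3 SD, cut at about 18% in these data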
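system = human M5 receptor in CHO-K1 cells | reagent = EC20 acetylcholine as agonist stimulus | compound dosing = single-point, 3 µM nominal | incubation = Fluo-8 loading 80 min at 37 °C plus 30 min room temperature | detection = Fluo-8 calcium dye fluorescence, kinetic read | benchmarks = low control EC20 acetylcholine (0%), high control EC100 acetylcholine (100%)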
CHRM5 agonist = CHRM5 agonism in calcium assay | CHO-K1 hM5 cells, Fluo-8 calcium fluorescence; 0% DMSO wells, 100% maximal acetylcholine response | 360,000 tested, 0.19% active | activation, % at 3 µM | P08912;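 active = activation above the run's mean over test compounds plus 3 SD, cut at about 23% in these data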;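 note: signal is peak over basal fluorescence ratio across the kinetic read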
Numbers without * were called inactive. In the library only some 1.8% were active in any assay of this set; here they are far more common.

SMILES	M4 ag	CHRM5 antagonist	CHRM4 antagonist	CHRM4 PAM	M5 PAM	CHRM5 agonist
COc1ccc(-c2coc3c(C(=O)NC4CCCCC4)cccc23)c(C)c1	0	3	2	-4	-5	0
O=C(O)c1ccccc1N/C=C\[N+](=O)[O-]	4	-12	-9	1	-3	-2
CC1=CC(C)(C)N(C(=O)c2ccccc2)c2ccc(C)cc21	8	2	2	-5	6	23*
CCOC(=O)C1(CCCc2ccccc2)CCN(C2CCSCC2)CC1	3	30*	8	-20	-21	-11
COc1ccc(C(=O)NNC(=S)NC(=O)C(C)(C)C)cc1	88*	12	8	-30	-19	27*
CCOCc1nc2nc(Cl)c(Cl)nc2[nH]1	1	5	-15	-2	-2	1
c1ccc(-n2c3ccccc3c3ccccc32)cc1	0	-8	-7	-1	19*	7
CCn1c(SCC(=O)N2CCCC2)nc2c(c1=O)SC(C)C2 (centres undefined)	-1	4	84*	-16	-14	0
CN1/C(=C\C(=O)c2ccco2)C(C)(C)c2ccccc21	10	44*	37*	-20	-14	4
COC(=O)CCCCC1SCC2NC(=O)NC21 (centres undefined)	1	-2	-8	5	23*	-2
N=C(N)c1ccc(OCCCCCOc2ccc(C(=N)N)cc2)cc1	0	6	31*	-14	-7	-2
CC(=O)Nc1ccc(Nc2ncnc3c2cnn3-c2ccccc2)cc1	6	5	28*	21	0	-1
O=C(NCC1CCCCC1)c1ccc(F)cc1Cl	-1	2	8	-1	5	-2
Cc1ccc(C(=O)Nc2nc(C(N)Cc3ccc(C(F)(F)F)cc3)cs2)cc1 (centres undefined)	36*	10	8	-5	5	6
COc1ccc(NC(=O)CS(=O)CC(=O)Nc2ccc(OC)c(OC)c2)cc1 (centres undefined)	1	-7	-4	30*	13	-3
CC(NC(=O)C1CCC(C(C)(C)C)CC1)C(c1ccccc1)N1CCOCC1 (centres undefined)	-1	-1	6	-6	-2	-2
COc1ccc(S(=O)(=O)N2CCN(C(=O)C3CC(=O)N(c4ccccc4F)C3)CC2)cc1OC (centres undefined)	2	-5	13	1	5	3
COCCN(CC(=O)NC1CCCCC1)C(=O)/C=C/C(=O)c1ccc(OC)cc1O	2	12	18	-5	10	3
CC1(C(=O)NS(=O)(=O)c2cccc(Cl)c2)CCN1C(=O)C1(c2ccc(Cl)cc2)CC1 (centres undefined)	0	-4	-20	8	-2	-1
CC(=O)Nc1cccc(NC(=O)Cc2cccs2)c1	0	11	9	-7	-7	0
Cc1[nH]n(-c2ccccc2)c(=O)c1N=Nc1cccc(C(=O)O)c1	0	13	2	-2	0	-1
OCCC1CN(Cc2ccncc2)CCN1C1CCCC1 (centres undefined)	0	2	-2	-5	-3	-4
CCOc1ccc(S(=O)(=O)N(CC)CC(=O)NCc2ccncc2)cc1	4	1	-6	2	2	-2
COC(=O)c1c(N)n(CCCN2CCOCC2)c2nc3ccccc3nc12	1	10	4	-2	-12	0
CCN(CC)C(=O)CSc1nc2ccccc2c(=O)n1OC(C)C	-3	-15	-9	19	23*	4
SMILES	M4 ag	CHRM5 antagonist	CHRM4 antagonist	CHRM4 PAM	M5 PAM	CHRM5 agonist
COC(=O)c1ccc(C(=O)OC)c(NC(=O)CN(c2ccccc2)S(=O)(=O)N(C)C)c1	4	-14	-8	-1	0	0
O=C(CN1CCN(Cc2ccc3c(c2)OCO3)CC1)Nc1ccc(N2CCOCC2)cc1	0	6	-8	-9	-3	2
Cc1ccc(C)c(S(=O)(=O)N2CCC(c3nc4c(nnn4Cc4ccc(F)cc4)c(=O)[nH]3)CC2)c1	0	4	49*	-22	1	-3
Cc1ccccc1CN1CCC(CNC(=O)C2CCCN(c3ncnc4c3nc3n4CCCCC3)C2)CC1 (centres undefined)	3	16	63*	-22	-15	-10
O=C(Nc1ccncc1)Nc1cccc(C(F)(F)F)c1	18	25	5	-6	-12	11
OCCCNc1ncnc2c1ncn2[C@H]1CN(C2CCCC2)C[C@@H](CO)O1	1	3	-4	3	0	1
COc1cc(/C=C(/C#N)C(=O)NC(C)c2ccccc2)cc(OC)c1O (centres undefined)	33*	0	2	-4	0	12
CN1CCN(C2Cc3cc(F)ccc3Sc3ccc(Cl)cc32)CC1 (centres undefined)	16	80*	84*	-75	-35	-15
Cc1ccc(S(=O)(=O)Nc2ccc3c(c2)nc(CCN2CCN(c4ccccn4)CC2)n3C)cc1	5	14	17	-12	-6	-9
Cc1c(CNC(=O)C2CCC(=O)N(CCc3ccccc3)C2)cnn1C (centres undefined)	0	12	-3	21*	2	-3
Nc1nc(NCC2CCCO2)nc(Nc2cccc(Cl)c2)c1[N+](=O)[O-] (centres undefined)	1	-1	1	5	8	5
COc1ccccc1N1CCN(C2CCCN(C(=O)c3oc(C)cc3C)C2)CC1 (centres undefined)	1	57*	0	-1	-14	-8
S=c1[nH]nc(-c2ccncc2)n1/N=C/C(Cl)=C\c1ccccc1	5	-12	-16	26*	1	38*
O=C(Cc1ccccc1)NN=Cc1ccccc1	1	4	-7	9	-1	0
COc1ccccc1-c1nnc(Nc2nc3c(OC)cccc3s2)o1	3	24	35*	-6	-3	1
COc1ccccc1CNC(=O)C1Cc2cc(S(=O)(=O)N3CCCC3)ccc2N1C(C)=O (centres undefined)	2	12	7	6	3	-2
COc1ccc(CCNC(=O)c2cc(-c3ccncc3)nc3ccc(S(=O)(=O)N4CCOCC4)cc23)cc1OC	0	-1	1	11	8	-4
CC1([N+](=O)[O-])COC2(OC1)C(=O)Nc1ccccc12 (centres undefined)	0	8	48*	-18	0	-3
COc1ccccc1CNC1CCCc2ccccc21 (centres undefined)	1	17	30*	-14	-9	-7
COc1ccc(NC(=O)c2cccc(OC(F)F)c2)cc1Cl	8	-9	0	-4	-7	1
